This note sets out measurements from ChEMBL document CHEMBL1149269, “Novel 2-(substituted phenyl)benzimidazole derivatives with potent activity against IgE, cytokines, and CD23 for the treatment of allergy and asthma” (J Med Chem, 2004).

The source made the active and inactive calls. The calls are words filed in the database; no cut-off is given here. Where only a bound is given, the exact number is not on record here.

For series [1], the system named is Mus musculus. Description: Oral bioavailability in mouse at 40 mg/kg, po relative to AVP-13358. Type of series: ADME, organism-based. As to conditions: in vivo.
In another series the test system is B-cell. Description: Inhibition of IgE production in B lymphocytes from BALB/c mouse. Type of series: functional, cell-based. The method in brief: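 B cells isolated from spleens of naive BALB/c mice, cultured 5 days with IL-4 (10 ng/mL) and anti-mouse CD40 antibody (100 ng/mL), with or without drug. IgE in supernatants quantified by ELISA against a standard curve of DNP-specific mouse monoclonal antibody.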

The nature of series [2]: Ex vivo inhibition of IgE production in spleen cells from antigen sensitized BALB/c mouse. Type of series: functional, cell-based. The gist of the method:
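BALB/c mice immunized with DNP-KLH plus alum; spleens taken 2 weeks later and cultured with antigen, with or without drug. Antigen-specific IgE in supernatants quantified by ELISA against a standard curve of DNP-specific mouse monoclonal antibody.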

Series [3] concerns T-cell. The series can be described thus: Inhibition of IL4 production in conA and anti-CD3 antibody sensitized BALB/c mouse spleen T lymphocytes. Type of series: functional, tissue-based.
Series [4] deals with T-cell. The series can be described thus: Inhibition of IFN-gamma production in conA and anti-CD3 antibody sensitized BALB/c mouse spleen T lymphocytes. The series is classed as functional, tissue-based.
For series [5], the system named is T-cell. Description: Inhibition of IL5 production in conA and anti-CD3 antibody sensitized BALB/c mouse spleen T lymphocytes. The series is classed as functional, tissue-based.
The nature of series [6]: Suppression of CD23 expression in IL4 and anti-CD40 antibody sensitized CD14-positive human peripheral blood lymphocytes. Conditions: Lymphocyte.
A short description of series [7]: Suppression of CD23 expression in IL4 and anti-CD40 antibody sensitized mouse splenocytes. Conditions: Splenocyte.
A short description of series [8]: Suppression of IL4 receptor alpha expression in IL4 and anti-CD40 antibody sensitized mouse splenocytes. Conditions: Splenocyte.
Series [9] has as its system T-cell. The series can be described thus: Inhibition of IL13 production in conA and anti-CD3 antibody sensitized BALB/c mouse spleen T lymphocytes. Type of series: functional, tissue-based.
The subject of series [10] is Mus musculus. The series can be described thus: Protection against allergic response in ovalbumin sensitized BALB/c mouse assessed as inhibition of airway hyper-responsiveness at 5 mg/kg, po twice daily. Type of series: functional, organism-based. More on the design: dose 5 mg/kg. The gist of the method: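 Female BALB/c mice sensitized i.p. with 10 µg OVA in 4 mg alum. At 2 weeks, OVA aerosol (2% in PBS) 20 min on 2 consecutive days with oral dosing twice daily for 3 days. 2 weeks later, OVA aerosol on 4 consecutive days with the same dosing. PBS-nebulized controls. Airway response to rising methacholine measured by whole-body plethysmography 1 day later.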

As a reminder, the IC50 is the midpoint of a concentration-inhibition curve. Turning to `O=C(Nc1ccccn1)c1ccc2[nH]c(-c3ccc(NC(=O)C45C[C@@H]6C[C@H](C4)[C@@H](O)[C@@H](C6)C5)cc3)nc2c1`, the “Relative Bioavailability” value in the series on Mus musculus [1] is given as less than 0.1. For the same compound, the IC50 was 8 nM in the series with B-cell and 1 nM in series [2].
On the same counts, the results for `O=C(Nc1ccc(-c2nc3cc(C(=O)NC45CC6CC(CC(C6)C4)C5)ccc3[nH]2)cc1)c1ccc(Cl)c(Cl)c1` are less than 0.1, 2 nM and 0.4 nM.
On the same counts, the results for `O=C(Nc1ccccn1)c1ccc2[nH]c(-c3ccc(NC(=O)C45CC6CC(C4)C(=O)C(C6)C5)cc3)nc2c1` are 0.5, 40 nM and 10 nM.
On the same counts, the results for `O=C(NC1CCCCC1)c1ccc2[nH]c(-c3ccc(NC(=O)C45CC6CC(CC(C6)C4)C5)cc3)nc2c1` are less than 0.1, 7 nM and 2 nM.
On to `O=C(NC12CC3CC(CC(C3)C1)C2)c1ccc2[nH]c(-c3ccc(NC(=O)C45CC6CC(CC(C6)C4)C5)cc3)nc2c1`, for which the “Relative Bioavailability” value in the series on Mus musculus [1] was less than 0.1. Moreover, the IC50 with B-cell amounted to 2 nM; in series [2], 1 nM.
On the same counts, the results for `CC(=O)OC12CC3CC(C1)CC(C(=O)Nc1ccc(-c4nc5cc(C(=O)Nc6ccccn6)ccc5[nH]4)cc1)(C3)C2` are 0.35, 5 nM and 1 nM.
For `O=C(Nc1ccccn1)c1ccc2[nH]c(-c3ccc(NC(=O)C45C[C@@H]6C[C@H](C4)[C@H](O)[C@@H](C6)C5)cc3)nc2c1`, the “Relative Bioavailability” value in the series on Mus musculus [1] is listed as less than 0.1. Moreover, the values for the IC50 (in the series with B-cell; in series [2]) were 15 nM and 1 nM, respectively.
As for `O=C(Nc1ccccn1)c1ccc2[nH]c(-c3ccc(NC(=O)C45CC6CC(CC(C6)C4)C5)cc3)nc2c1`, the IC50 in the series on T-cell [3] stood at 30 nM; in the series on T-cell [5], 30 nM; in series [6], 20 nM; with B-cell, 8 nM; in series [7], 40 nM; in series [2], 3 nM. In addition, the IC50 was determined as 100 nM in series [8] and 30 nM in the series with T-cell [9]. In addition, the outcome in the series on T-cell [4] and in the series with Mus musculus [10] was Active.
As for `CC(=O)Nc1ccc(-c2nc3cc(C(=O)NC45CC6CC(CC(C6)C4)C5)ccc3[nH]2)cc1`, the “Relative Bioavailability” value in the series on Mus musculus [1] is given as less than 0.1. Moreover, the IC50 was found to be 90 nM in the series on B-cell and 25 nM in [2].
